Measured values from ChEMBL document CHEMBL5346886 (Eur J Med Chem, 2023).
In brackets after ≈: the same amount, converted by molar mass. Activity calls are given as the source filed them. The calls are words filed in the database; no cut-off is given here.

Columns and labels:
Murine hepatitis virus [1] = assay: Antiviral activity against murine hepatitis virus-A59 infected in BALB/c mouse assessed as inhibition of viral replication in lungs at 70 mg/kg, po administered once daily one hour post infection and measured after 3 days by qRT-PCR analysis; format: functional, organism-based; settings: time 3.0 day
How it was run: (§1)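 SPF male BALB/c mice aged 3–4 weeks were put under isoflurane and inoculated intranasally with 30 μL MHV-A59 (TCID50 = 10−7.125/100 μL) in PBS. Oral dosing once daily in 15% Cremophor EL/82.5% PBS/2.5% DMSO started at 1 hpi and ran for four days; groups had 12 mice. At 3 dpi, 4 mice per group were killed and lung and liver M-gene copies measured by qRT-PCR.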

[2] = Tmax in Sprague-Dawley rat at 25 mg/kg, po administered as single dose and measured at 0.25 to 24 hrs by LC-MS/MS analysis; format: ADME, organism-based; settings: in vivo, time 0.25-24 hrs
Murine hepatitis virus [3] = assay: Antiviral activity against murine hepatitis virus-A59 infected in BALB/c mouse assessed as reduction in IL-1beta production in liver at 70 mg/kg, po administered once daily one hour post infection and measured after 3 days by ELISA analysis; format: functional, organism-based; settings: time 3.0 day
How it was run: (§2)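 MHV-A59 was inoculated intranasally into male BALB/c mice (30 μL, TCID50 = 10−7.125/100 μL), with oral dosing once daily from 1 hpi for four days. At 3 dpi, 0.1 g lung or liver from 4 mice per group was homogenized in 0.9 mL water at 4 °C and centrifuged. Supernatant IFN-β was read by ELISA; TNF-α, IFN-γ, IL-1β, IL-6 and CXCL10 by multi-analyte kit, with OD 450 nm against standards.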

[4] = Oral bioavailability in Sprague-Dawley rat at 25 mg/kg administered as single dose and measured at 0.25 to 24 hrs by LC-MS/MS analysis; format: ADME, organism-based; settings: in vivo, time 0.25-24 hrs
Murine hepatitis virus [5] = assay: Antiviral activity against murine hepatitis virus-A59 infected in BALB/c mouse assessed as reduction in IFN-gamma production in liver at 70 mg/kg, po administered once daily one hour post infection and measured after 3 days by ELISA analysis; format: functional, organism-based; settings: time 3.0 day; how it was run: as §2
Murine hepatitis virus [6] = assay: Antiviral activity against murine hepatitis virus-A59 infected in BALB/c mouse assessed as reduction in CXCL10 production in liver at 70 mg/kg, po administered once daily one hour post infection and measured after 3 days by ELISA analysis; format: functional, organism-based; settings: time 3.0 day; how it was run: as §2
[7] = Cmax in Sprague-Dawley rat at 5 mg/kg, iv administered as single dose and measured at 0.083 to 24 hrs by LC-MS/MS analysis; format: ADME, organism-based; parameters: dose 5 mg/kg, time 0.083-24 hrs, route iv; settings: in vivo
[8] = AUC (0 to infinity) in Sprague-Dawley rat at 5 mg/kg, iv administered as single dose and measured at 0.083 to 24 hrs by LC-MS/MS analysis; format: ADME, organism-based; parameters: time upper 24 hrs, dose 5 mg/kg, time lower 0.083 hrs, route iv; settings: in vivo
Murine hepatitis virus [9] = assay: Antiviral activity against murine hepatitis virus-A59 infected in BALB/c mouse assessed as reduction in IFN-beta production in liver at 70 mg/kg, po administered once daily one hour post infection and measured after 3 days by ELISA analysis; format: functional, organism-based; settings: time 3.0 day; how it was run: as §2
Murine hepatitis virus [10] = assay: Antiviral activity against Murine hepatitis virus-A59 infected in mouse L929 cells assessed as reduction in viral copy pre-infected with cell for 1 hrs followed by compound addition and measured after 48 hrs in the presence of remdesivir by RT-qPCR analysis; format: functional, organism-based
How it was run: (§3)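 L929 cells in DMEM with 10% FBS were seeded for 24 h to 80% confluence and washed thrice with serum-free medium. Cells were infected with MHV-A59 at MOI 0.01 for 1 h at 37 °C, then compound was added, with DMSO as the blank control. After 48 h at 37 °C, cells and supernatants were taken for qRT-PCR of viral copies. Inhibition was calculated from copy number and fitted for EC50.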

Murine hepatitis virus [11] = assay: Antiviral activity against murine hepatitis virus-A59 infected in BALB/c mouse assessed as reduction in TNF-alpha production in liver at 70 mg/kg, po administered once daily one hour post infection and measured after 3 days by ELISA analysis; format: functional, organism-based; settings: time 3.0 day; how it was run: as §2
Murine hepatitis virus [12] = assay: Antiviral activity against murine hepatitis virus-A59 infected in BALB/c mouse assessed as reduction in IL6 production in liver at 70 mg/kg, po administered once daily one hour post infection and measured after 3 days by ELISA analysis; format: functional, organism-based; settings: time 3.0 day; how it was run: as §2
[13] = Tmax in Sprague-Dawley rat at 5 mg/kg, iv administered as single dose and measured at 0.083 to 24 hrs by LC-MS/MS analysis; format: ADME, organism-based; settings: in vivo, time 0.083-24 hrs
[14] = Cmax in Sprague-Dawley rat at 25 mg/kg, po administered as single dose and measured at 0.25 to 24 hrs by LC-MS/MS analysis; format: ADME, organism-based; parameters: dose 25 mg/kg, time 0.25-24 hrs, route po; settings: in vivo
Murine hepatitis virus [15] = assay: Antiviral activity against murine hepatitis virus-A59 infected in BALB/c mouse assessed as inhibition of viral replication in liver at 70 mg/kg, po administered once daily one hour post infection and measured after 3 days by qRT-PCR analysis; format: functional, organism-based; settings: time 3.0 day; how it was run: as §1
[16] = AUC (0 to infinity) in Sprague-Dawley rat at 25 mg/kg, po administered as single dose and measured at 0.25 to 24 hrs by LC-MS/MS analysis; format: ADME, organism-based; parameters: time upper 24 hrs, time lower 0.25 hrs, dose 25 mg/kg, route po; settings: in vivo
Murine hepatitis virus [17] = assay: Antiviral activity against Murine hepatitis virus-A59 infected in mouse L929 cells assessed as reduction in viral copy upto 200 uM pre-infected with cell for 1 hrs followed by compound addition and measured after 48 hrs by RT-qPCR analysis; format: functional, organism-based; how it was run: as §3
Murine hepatitis virus [18] = assay: Antiviral activity against Murine hepatitis virus-A59 infected in mouse L929 cells assessed as reduction in viral copy pre-infected with cell for 1 hrs followed by compound addition and measured after 48 hrs by RT-qPCR analysis; format: functional, organism-based; settings: Murine coronavirus
How it was run: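 L929 cells in DMEM with 10% FBS were washed serum-free at 80% confluence and infected with MHV-A59 at MOI 0.01 for 1 h at 37 °C. Compounds were added at 0.1–100 μmol/L, with DMSO as blank control. After 48 h at 37 °C, the viral M gene in supernatant was measured by qRT-PCR. Percent inhibition was derived from copy number and EC50 from curve fitting.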

Murine hepatitis virus [19] = assay: Antiviral activity against murine hepatitis virus-A59 infected in BALB/c mouse assessed as inhibition of viral replication in lungs at 100 mg/kg, po administered once daily one hour post infection and measured after 3 days by qRT-PCR analysis; format: functional, organism-based; settings: time 3.0 day; how it was run: as §1
Murine hepatitis virus [20] = assay: Antiviral activity against murine hepatitis virus-A59 infected in BALB/c mouse assessed as inhibition of viral titer in liver at 100 mg/kg, po administered once daily one hour post infection and measured after 3 days by qRT-PCR analysis; format: functional, organism-based; settings: time 3.0 day; how it was run: as §1
Murine hepatitis virus [21] = assay: Antiviral activity against murine hepatitis virus-A59 infected in BALB/c mouse assessed as alleviation of necrotic debris in lungs at 100 mg/kg, po administered once daily one hour post infection and measured after 3 days by H&E staining based analysis; format: functional, organism-based; settings: time 3.0 day
How it was run: (§4)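 In male BALB/c mice (3–4 weeks), MHV-A59 was given intranasally (30 μL, TCID50 = 10−7.125/100 μL). Oral dosing once daily in a Cremophor EL/PBS/DMSO vehicle began at 1 hpi and lasted four days. At 3 dpi, lungs and livers from 4 mice per group were fixed in zinc formalin and paraffin-embedded. Sections of about 4 μm were stained with H&E and examined at 200× and 400×.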

Murine hepatitis virus [22] = assay: Antiviral activity against murine hepatitis virus-A59 infected in BALB/c mouse assessed as alleviation of lymphocytes infiltration in lungs at 100 mg/kg, po administered once daily one hour post infection and measured after 3 days by H&E staining based analysis; format: functional, organism-based; settings: time 3.0 day; how it was run: as §4
Murine hepatitis virus [23] = assay: Antiviral activity against murine hepatitis virus-A59 infected in BALB/c mouse assessed as alleviation of interstitial pneumonia in lungs at 100 mg/kg, po administered once daily one hour post infection and measured after 3 days by H&E staining based analysis; format: functional, organism-based; settings: time 3.0 day; how it was run: as §4
[24] = MRT (0 to infinity) in Sprague-Dawley rat at 25 mg/kg, po administered as single dose and measured at 0.25 to 24 hrs by LC-MS/MS analysis; format: ADME, organism-based; settings: in vivo, time 0.25-24 hrs
[25] = MRT (0 to infinity) in Sprague-Dawley rat at 5 mg/kg, iv administered as single dose and measured at 0.083 to 24 hrs by LC-MS/MS analysis; format: ADME, organism-based; settings: in vivo, time 0.083-24 hrs
Murine hepatitis virus [26] = assay: Antiviral activity against murine hepatitis virus-A59 infected in BALB/c mouse assessed as inhibition of viral replication in liver at 100 mg/kg, po administered once daily one hour post infection and measured after 3 days by qRT-PCR analysis; format: functional, organism-based; settings: time 3.0 day; how it was run: as §1
Murine hepatitis virus [27] = assay: Antiviral activity against murine hepatitis virus-A59 infected in BALB/c mouse assessed as reduction in mortality at 100 mg/kg, po administered once daily one hour post infection and measured after 23 days; format: functional, organism-based; settings: time 23.0 day
How it was run: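 After intranasal MHV-A59 inoculation (30 μL, TCID50 = 10−7.125/100 μL), 3–4-week-old male BALB/c mice received oral drug or vehicle once daily from 1 hpi for four days, 12 per group. The remaining mice were monitored daily for body weight, clinical signs and death until 23 dpi; survival curves were plotted.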

Murine hepatitis virus [28] = assay: Antiviral activity against murine hepatitis virus-A59 infected in BALB/c mouse assessed as alleviation of thickened alveolar septa in lungs at 100 mg/kg, po administered once daily one hour post infection and measured after 3 days by H&E staining based analysis; format: functional, organism-based; settings: time 3.0 day; how it was run: as §4
[29] = Stability in human plasma assessed as half-life; format: ADME, cell-free
[30] = Solubility of the compound; format: physicochemical
Murine hepatitis virus [31] = assay: Potency index, ratio of GS-441524 EC50 to test compound EC50 for antiviral activity against Murine hepatitis virus-A59 infected in mouse L929 cells assessed as reduction in viral copy pre-infected with cell for 1 hrs followed by compound addition and measured after 48 hrs by RT-qPCR analysis; format: functional

CC(C)Cc1ccc(C(C)C(=O)O)cc1 (stereo not given) [IBUPROFEN]
Activity (Murine hepatitis virus [1]): inactive | Tmax [2]: 0.67 h | Activity (Murine hepatitis virus [3]): inactive | F [4]: 78.42% | Activity (Murine hepatitis virus [5]): inactive | Activity (Murine hepatitis virus [6]): inactive | Cmax [7]: 41.8 µM | AUC [8]: 67.1 uM.hr/L | Activity (Murine hepatitis virus [9]): inactive | Activity (Murine hepatitis virus [10]): inactive | Activity (Murine hepatitis virus [11]): inactive | Activity (Murine hepatitis virus [12]): inactive | Tmax [13]: 1.8 min | Cmax [14]: 80.2 µM | Activity (Murine hepatitis virus [15]): inactive | AUC [16]: 263 uM.hr/L | Activity (Murine hepatitis virus [17]): inactive

CCC(CC)COC(=O)[C@H](C)N[P@](=O)(OC[C@H]1O[C@@](C#N)(c2ccc3c(N)ncnn23)[C@H](O)[C@@H]1O)Oc1ccccc1
EC50 (Murine hepatitis virus [18]): 1.82 µM

N#C[C@@]1(c2ccc3c(N)ncnn23)O[C@H](CO)C(O)C1O (single isomer, unassigned) [GS-441524]
F [4]: 60.31% | Activity (Murine hepatitis virus [19]): Active | Activity (Murine hepatitis virus [20]): Active | Activity (Murine hepatitis virus [21]): inactive | Activity (Murine hepatitis virus [22]): inactive | Activity (Murine hepatitis virus [23]): inactive | MRT [24]: 3.16 h | Cmax [7]: 5.67 µM | EC50 (Murine hepatitis virus [18]): 10 µM | MRT [25]: 1.28 h | Activity (Murine hepatitis virus [26]): Active | Activity (Murine hepatitis virus [27]): Active | AUC [8]: 7.51 uM.hr/L | Activity (Murine hepatitis virus [28]): inactive | Cmax [14]: 7.75 µM | AUC [16]: 22.6 uM.hr/L

COc1ccc2c(c1)c(CC(=O)OC[C@H]1O[C@@](C#N)(c3ccc4c(N)ncnn34)[C@H](O)[C@@H]1O)c(C)n2C(=O)c1ccc(Cl)cc1
t1/2 [29]: 2.8345 h | EC50 (Murine hepatitis virus [18]): 10.1 µM | solubility [30]: 0.1 µM (≈ 0.0631 µg/mL)

CC(C(=O)OC[C@H]1O[C@@](C#N)(c2ccc3c(N)ncnn23)[C@H](O)[C@@H]1O)c1cccc(C(=O)c2ccccc2)c1 (stereo not given in full)
t1/2 [29]: 3.3197 h | EC50 (Murine hepatitis virus [18]): 4.17 µM | solubility [30]: 1070 µM (≈ 566 µg/mL)

N#C[C@@]1(c2ccc3c(N)ncnn23)O[C@H](COC(=O)Cc2ccccc2Nc2c(Cl)cccc2Cl)[C@@H](O)[C@H]1O
t1/2 [29]: 3.186 h | EC50 (Murine hepatitis virus [18]): 6.4 µM | solubility [30]: 3.7 µM (≈ 2.11 µg/mL)

COc1ccc2cc([C@H](C)C(=O)OC[C@H]3O[C@@](C#N)(c4ccc5c(N)ncnn45)[C@H](O)[C@@H]3O)ccc2c1
t1/2 [29]: 3.0328 h | EC50 (Murine hepatitis virus [18]): 8.65 µM | solubility [30]: 155 µM (≈ 78 µg/mL)

CC(C(=O)OC[C@H]1O[C@@](C#N)(c2ccc3c(N)ncnn23)[C@H](O)[C@@H]1O)c1cccc(Oc2ccccc2)c1 (stereo not given in full)
t1/2 [29]: 2.8218 h | Ratio EC50 (Murine hepatitis virus [31]): 8 | EC50 (Murine hepatitis virus [18]): 1.27 µM | solubility [30]: 29 µM (≈ 15 µg/mL)
